Experimental data reported in ChEMBL document CHEMBL4513216, “Probing the Open Global Health Chemical Diversity Library for Multistage-Active Starting Points for Next-Generation Antimalarials” (ACS Infect Dis, 2020).

Test: Toxicity liver stage against HepG2, at 10uM
Type: cell-based
Design: test concentration 10 uM, cell line HepG2-A16-CD81EGFP
Details: human, HepG2-A16-CD81EGFP cells; read-out: INHIBITION
Procedure, shortened: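 Uninfected HepG2-A16-CD81EGFP cells, 3 × 10^3 per well, 1536-well, plated on prespotted compound at 10 μM final, parasite-free screening media added to match infected plates; puromycin 10 μM positive, DMSO 0.5% negative; run in parallel with 48 h PbLuc assay at 37 °C, 5% CO2; viability by CellTiter-Glo luminescence, normalized to controls.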

SMILES | cytotoxicity at 10 µM [%]
Cc1c(C(C)Nc2ncnc3sccc23)cnn1C (configuration not stated) | 40.1
CCCOc1c(Cl)cc(C(=O)N2CCOC23CCN(C)CC3)cc1Cl | 8.17
O=c1c(NCCNCCO)c(N2CCN(c3ccccc3)CC2)c1=O | -7.76
CCS(=O)(=O)N1CCC2(CCCN(c3ncc(F)cn3)C2)C1 (configuration not stated) | 10.3
CS(=O)(=O)N1CCCCC12CCN(c1nncs1)CC2 | 10.6
O=C(NC1CCCC1)c1cc2c(s1)CCN2C(=O)c1ccccc1 | 6.55
Cc1c(C)n(Cc2ccccn2)c2nc3c(c(N)c12)CCCCC3 | 3.3
CCc1cnc2c(c1NCc1cccc(OC)c1)c(=O)n(C)c(=O)n2C | 24.8
CCN1CC(Oc2ccc(Cl)cc2)=NC(SCC(=O)c2ccccc2)=N1 | 0.515
O=C1CNc2ncnc(N3CCN(Cc4cccc(F)c4)CC3)c2N1 | 7.88
CN(C)CCNC(=O)CCn1ncc2c(Cl)cccc21 | 5.92
COCCNC(=O)CCn1ncc2c(Cl)cccc21 | 10.5
Cc1c(Cl)c(C(=O)NN2CCOCC2)nn1C | 7.47
O=C1CCC(c2nc(C3CCNCC3)no2)N1 (configuration not stated) | -3.96
CS(=O)(=O)N1CC2(CCN(C3COC3)C2)Cc2ccccc21 (configuration not stated) | 11.9
O=C(Nc1c(N2CCCC2)cccc1N1CCCC1)c1ccccn1 | -25.7
O=C(CN1CCCS1(=O)=O)Nc1cccc(COC2CCCCC2)c1 | 0.568
CC(C)OCCN1CCC(Nc2ncccn2)CC1 | -1
COC(=O)C(NC(=O)c1cc(F)cc(F)c1)c1cccnc1 (configuration not stated) | -39.1
COc1ccc(Oc2ncccc2NC(=O)N2CCOCC2)cc1 | 9.11
Cc1cccc(-c2noc(Cn3nc(C(N)=O)ccc3=O)n2)c1 | -1.15

SMILES | cytotoxicity at 10 µM [%]
Cc1ccc(CNc2cc3c(cc2Cl)NC(=O)CO3)cc1C | 0.651
COCCOCCC(=O)N1CCC(c2ccccc2C)C1 (configuration not stated) | -9.46
Cn1ccc2c(C(=O)NCCCN3CCCC3)cccc21 | -18.3
Cc1nc(CCNC(=O)NCC(c2ccco2)N(C)C)cs1 (configuration not stated) | 7.26
CN1CCN(Cc2ccccc2CNC(=O)c2ccc(Cl)cc2F)CC1 | 15.5
Cc1ccc(-c2ccc(C(=O)NCCS(N)(=O)=O)c(F)c2)cc1 | 11.3
Cc1cnc(CNc2ccccc2CN(C)C(=O)c2cccs2)o1 | -3.83
CN(C)c1nccc(N(C)Cc2nc3ccccc3n2C)n1 | 0.482
COCC(C)(C#N)NC(=O)c1cn(-c2cccc(Cl)c2F)nn1 (configuration not stated) | 0.472
COc1cc(NC(=O)N2CCCC2c2nncn2C)ccc1Br (configuration not stated) | 5.67
CCN1CCN(C(=O)Cc2ccc(S(=O)(=O)C(F)F)cc2)CC1 | -6.43
Cc1cc(C)n(Cc2cccc(C(=O)N(CCC#N)CCC#N)c2)n1 | 13.1
Cc1c(C(=O)NS(=O)(=O)c2ccc(F)cc2)cnn1CC(C)C | -6.63
COCCN(CCOC)S(=O)(=O)N(C)Cc1ccncc1 | 8.07
COc1cccc(C(O)CN2CCN(C(=O)CCC(C)C)CC2)c1 (configuration not stated) | -46.9
CC(=O)N1CCCCCC1C1CCN(Cc2nc(C3CC3)no2)CC1 (configuration not stated) | -56.4
CC(c1nc(C2CC2)no1)N1CCN(c2ccc(C#N)cn2)CC1 (configuration not stated) | 1.18
Cc1oncc1C(=O)N1CC[C@H]2[C@@H]1CCC(=O)N2CC1CC1 | 6.42
Cc1ccc2c(n1)N(CC1CC1)CCN(Cc1cnn(C)c1)C2 | -2.91
CC(C)n1c2ccccc2c2c1cc(C(=O)NCCO)n2C(=O)N(C)C | -93.8
COCCn1c2c(ccc1=O)CC(NCc1cnn(C)c1)CC2 (configuration not stated) | -103

SMILES | cytotoxicity at 10 µM [%]
Cn1cc(C[C@H]2[C@H](N3CCOCC3)CCN2C(=O)c2ccc[nH]2)cn1 | -75
C[C@@H]1C[C@@H]2CCN(Cc3ccccn3)C[C@H]2O1 | -75.9
Fc1cnc(N2CCCC3(CCN(Cc4nccs4)C3)C2)nc1 (configuration not stated) | -67.9
Cc1nc(CN2CCCC(CCc3ccc(F)c(F)c3)C2)c[nH]1 (configuration not stated) | -10.4
COCc1cn(C2CCN(CCC(C)c3ccccc3)CC2)nn1 (configuration not stated) | 6.39
COCc1ncc(CN2CCC(Oc3ccc(OC)cc3)CC2)cn1 | -5.72
CC(C)c1cc(C(=O)N2CCCC2c2nc(-c3ccccc3)no2)[nH]n1 (configuration not stated) | -4.5
O=C(Nc1ccccc1-c1ccccc1)N1C[C@@H]2CNC[C@]2(C(=O)O)C1 | -40.5
O=C(c1cnc[nH]1)N1CCC(Oc2cccnc2)CC1 | 6.87
COCCN1CCN(Cc2nccs2)[C@H]2CS(=O)(=O)C[C@H]21 | -1.82
CCc1[nH]c2c(CNc3nccc(N)n3)cc(F)cc2c1C | -8.36
COc1cccc(C2CCN2C(=O)c2cc(C(C)C)on2)c1 (configuration not stated) | -2.96
Cc1ncc(CN2CCC3(CC2)CC(=O)N(C)C3)cn1 | 9.8
COc1cccc(OCCCc2cc(C#N)ccn2)c1 | -9.72
COc1cccc(OC2CN(C(=O)CCn3cnnn3)C2)c1 | -0.0726
Cc1nc(-c2cccnc2)ncc1C(=O)N1CCCCC(N)C1 (configuration not stated) | 7.57
Cc1ccc(C(=O)N2CCC(n3cc(CO)nn3)CC2)cn1 | -1.72
CNS(=O)(=O)c1cc(C)c2[nH]c(=O)cc(C)c2c1 | -7.76
Cc1nc(N2C[C@H]3CNC[C@H]3C2)c2sccc2n1 | 9.26
COc1ccc2c(c1)OCC(Cc1cnc(N)c(C)c1)C2 (configuration not stated) | -1.23
CSc1ccccc1CN1CCn2nc(CNC(C)=O)cc2C1 | -17

SMILES | cytotoxicity at 10 µM [%]
Cc1c(O)oc(-c2ccc(Br)cc2)nc1=O | -1.56
c1cnnc(N2CCCC(NCc3nc(-c4ccco4)no3)C2)c1 (configuration not stated) | -20
Cc1ccc(NC2CCN(C(=O)c3cccc4[nH]ncc34)CC2)nn1 | -13.7
Cc1cccc(OCCC(=O)N2CCCN(CC(N)=O)CC2)c1C | -7.28
CC1CN(Cc2noc(C3CC3)n2)CCN1Cc1nccn1C (configuration not stated) | -10
Cc1cccc(C)c1OCCC(=O)N1CCC(c2nncn2C)CC1 | -12
CCn1cc(NC(=O)CCc2ccc3c(c2)OCCCO3)cn1 | -9.26
CN(C)C(=O)c1cn[nH]c1C1CCCN1Cc1nccn1C (configuration not stated) | -1.08
Cc1nc(NCc2ccco2)nc2c1COCC21CCNC1 (configuration not stated) | 10.3
CO[C@@H]1CCN(C(=O)Cc2ccc(F)cc2)[C@@H]1Cc1cccnc1 | 10.1
Cc1ccc(CN2CCC3(CC2)CC(c2cccnc2)C(=O)N3C)o1 (configuration not stated) | -2.71
COc1ccccc1OCC(=O)N1C[C@@H]2CN(C)CCO[C@@H]2C1 | -2.94
CC(C)n1cnc2c(-c3cccnc3)nc(C3CCNCC3)cc21 | -114
CC(C)CS(=O)(=O)N1CCC2(CN(c3cccc(F)c3)C(=O)CN2C)C1 (configuration not stated) | -75.2
O=C(c1ccc(F)cc1)N1C[C@@H]2COC[C@]2(COc2cccnc2)C1 | -100
CCN(C)c1ncnc2c1CCN(CC1CCOC1)CC2 (configuration not stated) | -79.3
CC(C)(CO)Nc1cc(-c2cn[nH]c2)ncn1 | -1.44
Cc1ccc(C2c3c(n[nH]c3C)N=C3COC(=O)C32)cc1C (configuration not stated) | 74.9
O=C(Nc1ccccc1)N1C[C@@H]2C[C@H](C(=O)N3CCOCC3)[C@H](C1)O2 | 7.53
